Assay [1] concerns the target GABA-A receptor; anion channel. Kind of assay: The concentration required to inhibit 50% of binding of [35S]TBPS to Gamma-aminobutyric acid A receptor to rat whole brain membranes. It counts as cell membranes.
Another assay has as its system Mus musculus. Kind of assay: Hypnotic dose was determined by observing loss of righting reflex for a minimum period of 30 sec in 50% of treated mice after i.v. administration. It counts as functional. The gist of the method: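 Male CFLP mice (25–35 g), tested in the light period. Groups of eight received an i.v. lateral tail vein injection over 10 s (10 mL kg-1) on a μmol/kg dose series, e.g. 2–16, with extra doses added. Vehicle was saline for amine salts; standards were in HPCD/saline, emulsion or saline. HD50 with 95% confidence limits was obtained by probit analysis of the fraction showing LRR ≥30 s.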

This is an account of results in ChEMBL document CHEMBL1130383, “Anesthetic activity of novel water-soluble 2 beta-morpholinyl steroids and their modulatory effects at GABAA receptors” (J Med Chem, 1997).

`C[C@]12C[C@H](N3CCOCC3)[C@@H](O)C[C@@H]1CC[C@H]1[C@@H]3CC[C@H](C(=O)CO)[C@@]3(C)CC(=O)[C@@H]12`: the IC50 in assay [1] was determined as 1.16 µM. Besides, the HD50 in the assay on Mus musculus is 198.2 µM/kg.
For `C[C@]12C[C@H](N3CCOCC3)[C@@H](O)C[C@@H]1CC[C@@H]1[C@@H]2CC[C@]2(C)[C@@H](C(=O)CBr)CC[C@@H]12` the same measures were 0.148 µM and 22.8 µM/kg.
The matching figures for `CC(=O)[C@H]1CC[C@H]2[C@@H]3CC[C@H]4C[C@H](O)[C@@H](N5CCSCC5)C[C@]4(C)[C@H]3C(=O)C[C@]12C`: 1.39 µM and 20 µM/kg.
In turn, `CC[C@@H]1CN([C@H]2C[C@@]3(C)[C@@H](CC[C@@H]4[C@@H]3CC[C@]3(C)[C@@H](C(C)=O)CC[C@@H]43)C[C@@H]2O)CCO1` gave an IC50 in assay [1] of 0.91 µM. Further, the HD50 in the assay with Mus musculus turned out to be 11.2 µM/kg.
The matching figures for `CC(=O)SCC(=O)[C@H]1CC[C@H]2[C@@H]3CC[C@H]4C[C@H](O)[C@@H](N5CCOCC5)C[C@]4(C)[C@H]3CC[C@]12C`: 0.235 µM and 33.8 µM/kg.
For `CC1(C)CN([C@H]2C[C@@]3(C)[C@@H](CC[C@H]4[C@@H]5CC[C@H](C(=O)CSC#N)[C@@]5(C)CC(=O)[C@@H]43)C[C@@H]2O)CCO1` the same measures were 0.316 µM and 10 µM/kg.
For `CCC1(CC)CN([C@H]2C[C@@]3(C)[C@@H](CC[C@H]4[C@@H]5CC[C@H](C(C)=O)[C@@]5(C)CC(=O)[C@@H]43)C[C@@H]2O)CCO1` the same measures were 0.079 µM and 12 µM/kg.
With `CC(=O)[C@H]1CC[C@H]2[C@@H]3CC[C@H]4C[C@H](O)[C@@H](N5CCO[C@@H](Cc6ccccc6)C5)C[C@]4(C)[C@H]3C(=O)C[C@]12C`, the IC50 in assay [1] amounted to 0.1 µM. This compound returned an HD50 in the assay with Mus musculus of 12.8 µM/kg.
In assay [1], `CC1(C)CN([C@H]2C[C@@]3(C)[C@@H](CC[C@H]4[C@@H]5CC[C@H](C(=O)CN=[N+]=[N-])[C@@]5(C)CC(=O)[C@@H]43)C[C@@H]2O)CCO1` returned an IC50 of 2.17 µM. In the assay on Mus musculus, this compound yielded an HD50 of 10.7 µM/kg.
For `CC(=O)[C@H]1CC[C@H]2[C@@H]3CC[C@H]4C[C@H](O)[C@@H](N5CCO[C@@H](C)C5)C[C@]4(C)[C@H]3CC[C@]12C` the same measures were 0.424 µM and 29 µM/kg.
The matching figures for `CC[C@H]1CN([C@H]2C[C@@]3(C)[C@@H](CC[C@H]4[C@@H]5CC[C@H](C(C)=O)[C@@]5(C)CC(=O)[C@@H]43)C[C@@H]2O)CCO1`: 1.49 µM and 15.1 µM/kg.
The matching figures for `CCCCC1(CCCC)CN([C@H]2C[C@@]3(C)[C@@H](CC[C@H]4[C@@H]5CC[C@H](C(C)=O)[C@@]5(C)CC(=O)[C@@H]43)C[C@@H]2O)CCO1`: 0.053 µM and 31.1 µM/kg.
`CC(=O)[C@H]1CC[C@H]2[C@@H]3CC[C@H]4C[C@H](O)[C@@H](N5CCOC(c6ccccc6)(c6ccccc6)C5)C[C@]4(C)[C@H]3C(=O)C[C@]12C` gave an IC50 in assay [1] of 0.497 µM. For the same compound, the HD50 in the assay on Mus musculus was 49.9 µM/kg.
As for `CC(=O)[C@H]1CC[C@H]2[C@@H]3CC[C@H]4C[C@H](O)[C@@H](N5C[C@@H](C)O[C@@H](C)C5)C[C@]4(C)[C@H]3CC[C@]12C`, in the assay on Mus musculus, the HD50 turned out to be 26 µM/kg.
Compound `CCC[C@@H]1CN([C@H]2C[C@@]3(C)[C@@H](CC[C@H]4[C@@H]5CC[C@H](C(C)=O)[C@@]5(C)CC(=O)[C@@H]43)C[C@@H]2O)CCO1` showed an IC50 in assay [1] of 0.142 µM. For the same compound, the HD50 in the assay with Mus musculus was 6.4 µM/kg.
For `CC(=O)[C@H]1CC[C@H]2[C@@H]3CC[C@H]4C[C@H](O)[C@@H](N5CCSC(C)(C)C5)C[C@]4(C)[C@H]3CC[C@]12C` the same measures were 0.115 µM and 51.9 µM/kg.
The matching figures for `CC(=O)[C@H]1CC[C@H]2[C@@H]3CC[C@H]4C[C@H](O)[C@@H](N5CCO[C@H](C)C5)C[C@]4(C)[C@H]3C(=O)C[C@]12C`: 1.14 µM and 17 µM/kg.
In the assay on Mus musculus, `CC(=O)[C@H]1CC[C@H]2[C@@H]3CC[C@H]4C[C@H](O)[C@@H](N5CCSCC5)C[C@]4(C)[C@H]3CC[C@]12C` showed an HD50 of 40.5 µM/kg.
As to `CC(=O)OCC(=O)[C@H]1CC[C@H]2[C@@H]3CC[C@H]4C[C@H](O)[C@@H](N5CCOC(C)(C)C5)C[C@]4(C)[C@H]3CC[C@]12C`, in assay [1], the IC50 is 0.387 µM. The HD50 in the assay on Mus musculus was 16.9 µM/kg.
`CCO[C@H]1C[C@@]2(C)[C@@H](CC[C@@H]3[C@@H]2[C@H](N(C)C)C[C@]2(C)[C@@H](C(C)=O)CC[C@@H]32)C[C@@H]1O` [MINAXOLONE]: in the assay on Mus musculus, the HD50 was found to be 7.3 µM/kg.
On the same count and under the same terms, for `CC[C@H]1CN([C@H]2C[C@@]3(C)[C@@H](CC[C@@H]4[C@@H]3CC[C@]3(C)[C@@H](C(C)=O)CC[C@@H]43)C[C@@H]2O)CCO1` the value was 22.7 µM/kg.
In assay [1], `CC(=O)[C@H]1CC[C@H]2[C@@H]3CC[C@H]4C[C@H](O)[C@@H](N5CCO[C@H](Cc6ccccc6)C5)C[C@]4(C)[C@H]3C(=O)C[C@]12C` returned an IC50 of 0.131 µM. For the same compound, in the assay with Mus musculus, the HD50 is 12.6 µM/kg.
The matching figures for `CC(=O)[C@H]1CC[C@H]2[C@@H]3CC[C@H]4C[C@H](O)[C@@H](N5CCO[C@H](CC(C)C)C5)C[C@]4(C)[C@H]3C(=O)C[C@]12C`: 0.053 µM and 6.5 µM/kg.
The matching figures for `CCC[C@H]1CN([C@H]2C[C@@]3(C)[C@@H](CC[C@H]4[C@@H]5CC[C@H](C(C)=O)[C@@]5(C)CC(=O)[C@@H]43)C[C@@H]2O)CCO1`: 0.948 µM and 10.8 µM/kg.
The matching figures for `CC(=O)[C@H]1CC[C@H]2[C@@H]3CC[C@H]4C[C@H](O)[C@@H](N5CC(C)(C)SC(C)(C)C5)C[C@]4(C)[C@H]3C(=O)C[C@]12C`: 0.231 µM and 61.8 µM/kg.
In assay [1], `CC(=O)[C@H]1CC[C@H]2[C@@H]3CC[C@H]4C[C@H](O)[C@@H](N5CC(C)(C)OC(C)(C)C5)C[C@]4(C)[C@H]3C(=O)C[C@]12C` returned an IC50 of 0.127 µM. The same compound showed an HD50 with Mus musculus of 8.3 µM/kg.

A word on the IC50: it is the concentration at which inhibition is half-maximal.
